High-throughput results (PubChem BioAssay)
Most compounds without a hit are left out; they make up all but 2.9% or so of the library.
FAS-TE inh: FAS thioesterase (human) inhibition | inhibition, % at 15 µM | P49327 | 360,000 tested, 0.67% active | recombinant FAS-TE, OMFH fluorogenic substrate, fluorescence endpoint;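 active = compounds whose normalised, plate-corrected inhibition of enzyme fluorescence in the single-dose primary screen is 50% or more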;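 also: 0% = DMSO with enzyme and 100% = substrate without enzyme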
CaV13 FRET inh: Disruptors of the CACNA1D IQ motif to Ca2+-dependent inactivation inhibitor domain association, primary screening, Förster resonance energy transfer in intact living …. inhibition, % at 12.3 µM. HEK cells, CFP/YFP FRET ICDI-IQ, plate reader, 10 min; percent FRET-ratio fall versus neutral wells. 340,000 tested, 0.098% active;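 active = mean replicate inhibition of at least 30% and at least 1% of replicates passing that level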;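 also: 0% = median of the neutral control wells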
Arr AP2 block: blocks beta-arrestin peptide binding to AP2 adaptin; inhibition, % at 10 µM; FITC-arrestin peptide / GST-AP2 beads, flow cytometry; AP2 beta2 appendage carries R879A mutation; 340,000 tested, 0.31% active;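 active = inhibition above a set limit, near 3 SD of compounds lacking own fluorescence, cut at about 54% in these data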;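 also: plate controls were DMSO wells for no effect and 5 µM unlabelled arrestin peptide for full effect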
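System: GST-AP2 R879A glutathione beads; medium: PBS, Tween 20 0.05%, BSA 0.1%; reagent: fluorescein-tagged arrestin peptide at 50 nM final; schedule: pre-incubation 12 min, peptide binding 1 h, room temperature; detection: flow cytometry, FL1 (488/535 nm); read-out: inhibition as reduced fluorescein signal on beads, percent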
CendR NRP1 mod: NRP-1/CendR interaction modulation; O14786; FAM-RPARPAR peptide binding to NRP-1, fluorescence polarization; inhibition, % at 25 µM; 360,000 tested, 0.85% active;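 active = inhibition or corrected inhibition above about 18%, plus a signal ratio from 0.5 to 1.5, limit read from the data, passing the limit was not always enough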
ADAM10 inh: inhibits human ADAM10 | 370,000 tested, 0.62% active | inhibition, % at 7 µM | recombinant ADAM10, EDANS/DABCYL FRET peptide cleavage, 3 h | O14672 | AID 720582;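 active = inhibition above a per-campaign cutoff equal to the mean of compounds falling between control-based bounds plus 3 SD, cut at about 20% in these data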;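 also: 0% = DMSO wells while the 100% control is not disclosed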
Target sequence (O14672 214-748 limits assumed): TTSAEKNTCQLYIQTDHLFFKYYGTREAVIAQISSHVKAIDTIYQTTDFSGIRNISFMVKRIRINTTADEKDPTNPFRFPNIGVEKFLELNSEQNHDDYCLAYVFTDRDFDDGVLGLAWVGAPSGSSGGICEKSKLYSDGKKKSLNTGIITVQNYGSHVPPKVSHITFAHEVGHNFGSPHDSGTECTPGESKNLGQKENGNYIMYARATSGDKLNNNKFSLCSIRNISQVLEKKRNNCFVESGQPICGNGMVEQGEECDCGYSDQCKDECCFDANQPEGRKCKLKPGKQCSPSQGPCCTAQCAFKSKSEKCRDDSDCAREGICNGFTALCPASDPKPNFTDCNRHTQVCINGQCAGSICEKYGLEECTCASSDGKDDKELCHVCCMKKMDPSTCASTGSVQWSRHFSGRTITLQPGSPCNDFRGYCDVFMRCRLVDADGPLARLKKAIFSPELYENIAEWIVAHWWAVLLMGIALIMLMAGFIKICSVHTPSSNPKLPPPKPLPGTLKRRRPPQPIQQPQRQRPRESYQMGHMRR
ADAM17 inh: inhibits human ADAM17; recombinant ADAM17, EDANS/DABCYL FRET peptide cleavage; 370,000 tested, 0.83% active; inhibition, % at 6.95 µM;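 active = inhibition above the mean of compounds lying between control limits plus 3 SD, set per campaign, cut at about 8.5% in these data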;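 also: 0% = DMSO-only wells as the low control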
The depositor's hits bear a star; · = no result given.

SMILES	FAS-TE inh	CaV13 FRET inh	Arr AP2 block	CendR NRP1 mod	ADAM10 inh	ADAM17 inh
O=C(Cn1ccc([N+](=O)[O-])n1)N1CCCCC1	-6	-3	-10	-3	3	-4
O=C(Nc1cccc([N+](=O)[O-])c1)NC1CCCCN(Cc2ccc(Cl)cc2)C1=O (stereo not given)	·	·	·	·	18	6
Cc1nnc(NC(=O)CSc2cn(CCNC(=O)c3ccccc3)c3ccccc23)s1	-4	-6	8	-1	-9	4
O=C(Nc1ccc(NC(=O)c2cccc([N+](=O)[O-])c2)cc1)c1cccc([N+](=O)[O-])c1	20	-19	5	13	-2	0
COC(=O)[C@]12C[C@H](CC(=O)NCC3CCCCC3)C(=O)N(CCc3ccc(OC)c(OC)c3)C1=C[C@H](C1CCCC1)O[C@@H]2C	·	·	·	·	13	7
O=C(Cc1ccccc1)NNC(=S)Nc1ccccc1	-4	11	15	7	-5	-8
O=C(c1ccccc1)C1CCN(C(=O)C2CCC(=O)N(Cc3cccc(F)c3)C2)CC1 (stereo not given)	-7	-13	-5	5	9	-3
Cc1ccccc1-c1cccc([C@@H]2C[C@H]3[C@H](CON3C)CN2S(=O)(=O)c2ccccc2C)c1	17	-6	-8	16	1	0
O=C(C1CCCO1)N1CCc2ccccc21 (stereo not given)	-4	-6	7	56*	-3	-5
O=C(NCCN1CCOCC1)c1cc(-c2ccc(F)cc2)on1	-5	-4	5	38*	-9	-4
Cc1c(NC(=S)N/N=C/C=C/c2ccc([N+](=O)[O-])cc2)c(=O)n(-c2ccccc2)n1C	-4	-12	0	36*	18	7
CCc1nnc(SCc2ccc(C(=O)OC)o2)n1N	-9	-6	0	38*	5	0
Cc1ccc(C(O)CN2C3=NCCN3c3ccccc32)cc1 (stereo not given)	-12	·	-8	56*	-10	-8
Cc1cc(=O)[nH]c(N=N/C(=N/Nc2ccc(O)cc2)c2ccccc2)n1	-1	-4	21	6	-20	-5
Cc1ccc(-c2cc(C(=O)Nc3ccc(S(=O)(=O)Nc4nccs4)cc3)c3ccccc3n2)c(C)c1	14	-12	-1	-20	40*	20*
Cc1nc(CCNC(=O)Cc2ccc(F)cc2)cs1	-9	5	-2	-14	-8	0
O=C(c1coc2ccc(O)cc12)C1CC1	-2	·	3	19*	2	-1
O=C(N/N=C/c1ccc2c(c1)OCO2)c1cc(-c2ccccc2)nc2ccccc12	36	-3	-1	26*	12	4
COc1ccc(/C=C2\SC(=S)N(N3C(=O)CCC3=O)C2=O)cc1O	-5	-14	-21	36*	-5	-2
Cc1ccc(S(=O)(=O)N2c3ccccc3C[C@H]2CC=C(c2ccccc2)c2ccccc2)cc1	·	·	·	·	7	2
O=C(Nc1ccc(-c2ccco2)cc1)C1CCCN(Cc2ccco2)C1 (stereo not given)	-1	37*	·	-18	-5	1
Nn1c(SCC(=O)NC2CCCCCC2)nnc1-c1ccco1	-6	-2	·	-5	-15	-5
Cc1ccc(C(C(=O)NC2CCCC2)N(C(=O)CNC(=O)c2cccs2)c2cccnc2)o1 (stereo not given)	-1	-4	5	18	-2	-1
O=C1C=C(O)c2cccc3cccc1c23	-4	-23	3	41*	-3	1
COc1ccc(Oc2cn[nH]c2-c2ccc(OCC(=O)NN)cc2O)cc1	-159	-2	-7	-1	10	4
SMILES	FAS-TE inh	CaV13 FRET inh	Arr AP2 block	CendR NRP1 mod	ADAM10 inh	ADAM17 inh
CC(C)CNC(=O)CSc1ccc(S(=O)(=O)N(C)C2CCCCC2)cn1	0	·	3	12	1	-1
COC(=O)CCC(=O)OC1(C)C(=O)C=C2C=C3CCCN3C=C2C1=O (stereo not given)	-7	-6	16	41*	-6	-1
COc1ccc(S(=O)(=O)N2CCCCCC2)cc1C(=O)NCc1ccco1	-10	-6	4	-8	-8	-2
O=C(Cn1cc(C(F)(F)F)cc(Cl)c1=O)Nc1cc(S(=O)(=O)N2CCOCC2)ccc1Cl	1	-3	-9	22*	2	-1
CC(C)CNC(=O)/C=C/C=C/CCCC/C=C/c1ccc2c(c1)OCO2	-7	-11	0	25*	-4	-2
CSCCC1(C(=O)O)NC(c2ccccc2O)C2C(=O)N(C(C)C)C(=O)C21 (stereo not given)	-4	39*	4	7	-1	0
CS(=O)(=O)Cc1cc(Sc2ccccc2)nc(-c2ccncc2)n1	-3	1	4	23*	2	1
COc1cc(C(=O)N2CCCCC2c2cc(C(=O)NC(C)C)no2)cc(OC)c1C (stereo not given)	-6	-5	·	0	0	3
COc1ccc(OCC(=O)O/N=C(\N)Cc2ccc(Cl)cc2)cc1	-12	-2	9	5	7	2
Cc1cc(C)n(CC(=O)NNC(=O)c2ccc(NC(=O)CC#N)cc2)n1	-7	-6	2	-17	0	-8
CC(C)C(C(=O)NCc1ccco1)N(Cc1ccco1)C(=O)CNS(=O)(=O)c1ccccc1 (stereo not given)	1	-3	19	0	-4	-1
O=C(c1ccc(S(=O)(=O)N2CCOCC2)cc1)N1CCc2ccccc21	0	-3	22	24*	0	-5
C[C@@H]1CCN(C2CC2)S(=O)(=O)c2c(cccc2N2CCC[C@@H]2CO)O1	·	·	·	·	-5	-1
C[C@H](CO)N1C[C@H](C)[C@@H](CN(C)C(=O)Nc2ccccc2F)OCc2cnnn2CCCC1=O	-9	-6	·	12	-6	1
C[C@@]12CCC=C[C@H]1[C@H](c1ccc(C(F)(F)F)cc1)N(Cc1ccccc1)C2=O	18	-7	11	26*	12	-1
COc1ccc(-n2c(SCC(=O)N3CCCC3)nnc2-c2ccncc2)cc1	·	·	·	·	0	0
CCO[C@@H]1OC(C(=O)NCc2ccccc2)=C[C@H](c2ccc(Br)cc2)[C@H]1CCCO	13	-9	1	24*	12	3
O=S1(=O)N[C@H](Cc2ccccc2)COc2cccc(N3CCCCC3)c21	·	-7	·	·	0	0
Cc1noc(C)c1-c1ccc(C(=O)NCCc2ccccc2)c2occc12	4	40*	·	-2	-11	1
